Shown are actives, neighbours in structure and some others; about 1.7% of the full set was active somewhere.
Scp1 inh: inhibitors of human Scp-1 phosphatase | Q9GZU7 | Recombinant Scp1, phosphopeptide, malachite green phosphate absorbance | inhibition, % at 20 µM | 340,000 compounds, 0.88% hits;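 active = inhibition above about 50% at 20 µM, limit read from the data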;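 also: plate controls were DMSO wells with enzyme for no effect and wells lacking enzyme for full effect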
Target sequence (Q9GZU7 76-261 limits assumed): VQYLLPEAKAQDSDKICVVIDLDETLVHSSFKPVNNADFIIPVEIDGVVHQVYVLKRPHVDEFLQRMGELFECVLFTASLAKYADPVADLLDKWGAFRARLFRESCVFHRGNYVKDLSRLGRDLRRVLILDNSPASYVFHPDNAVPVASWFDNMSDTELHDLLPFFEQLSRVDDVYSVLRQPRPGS
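assay system = SCP-1 phosphatase catalytic domain, residues 76-261 | buffer or medium = 50 mM Tris acetate pH 5.5, 0.005% Tween-20, 10 mM MgCl2 | incubation = enzyme reaction 45 min at room temperature, colour 5 min, stabilisation 30 min | signal = Phosphate-binding colour reagent, absorbance read at 630 nm | measure = % inhibition at 20 µM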
LMPTP inh: LMPTP (human) inhibition; 360,000 compounds, 0.22% hits; AID 651560; P24666; inhibition, % at 20 µM; recombinant LMPTP-A, OMFP fluorogenic substrate, fluorescence intensity;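 active = compounds that cut the enzyme signal by at least half of the control window in the single-dose screen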;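 also: plate controls were DMSO wells with enzyme plus substrate for no effect and substrate without enzyme for full effect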
Target sequence (P24666 whole entry, looked up): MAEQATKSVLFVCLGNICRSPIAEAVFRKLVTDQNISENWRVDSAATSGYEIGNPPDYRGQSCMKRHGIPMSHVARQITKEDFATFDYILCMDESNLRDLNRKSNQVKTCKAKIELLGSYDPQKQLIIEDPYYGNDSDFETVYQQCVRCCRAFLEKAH
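Assay system: LMPTP-A enzyme. Input: 0.625 nM LMPTP-A final. Probe or stimulus: 400 µM OMFP. Compound dosing: single 20 µM dose. Schedule: 50 min dark incubation at room temperature. Detection: fluorescence intensity of OMFP turnover product. Read-out: percent inhibition versus substrate-only and uninhibited controls. Benchmarks: no-enzyme low control, uninhibited high control.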
STEP block: STEP (human) phosphatase inhibition. P54829. recombinant STEP, OMFP fluorogenic substrate, fluorescence. inhibition, % at 20 µM. 360,000 compounds, 0.25% hits;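 active = inhibition at 20 µM, scaled per plate between control wells, above about 37%, limit read from the data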;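 also: 0% = DMSO with enzyme and substrate and 100% = substrate only without enzyme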
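Assay system: isolated STEP enzyme / Timing: 20 min at room temperature, dark / Doses: 20 µM, 1% DMSO / Technique: fluorescence intensity, excitation 480 nm, emission 540 nm / Reagent: fluorogenic phosphatase substrate OMFP at 25 µM final / Measure: percent inhibition scaled to no-enzyme and uninhibited-enzyme controls, plate-pattern corrected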
DNMT1 inh: DNMT1 (human) enzyme inhibition; P26358; DNMT1 molecular beacon, Hinp1I cleavage, fluorescence; inhibition (reported as % activation of signal), % at 10 µM; 360,000 compounds, 0.83% hits; in the data active = inhibition above about 50%
SUMO1 PPI mod: modulators of human SUMO1-mediated protein-protein interactions. SUMO1 binding to a labelled peptide, TR-FRET, 1 h. inhibition, % at 20 µM. 360,000 compounds, 0.33% hits; in the data active = inhibition above about 37%
Target sequence (P63165 whole entry, looked up): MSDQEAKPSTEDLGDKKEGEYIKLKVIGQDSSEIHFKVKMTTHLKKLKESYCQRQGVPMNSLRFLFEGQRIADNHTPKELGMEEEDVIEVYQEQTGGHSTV
Scp-1 conf: confirmation of human Scp-1 phosphatase inhibitors | shares compounds with Scp1 inh | AID 540281 | 2,500 compounds, 61% hits | inhibition, % at 20 µM | recombinant SCP-1 catalytic domain, phosphate release, malachite green absorbance;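 also: plate controls were DMSO with enzyme for no effect and buffer wells lacking enzyme for full effect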
Scp-1 MG ctr: interferes with malachite green readout, flagging false Scp-1 hits. shares compounds with Scp1 inh. Colorimetric interference counterscreen, malachite green absorbance 630 nm. apparent inhibition (interference), % at 20 µM. 2,500 tested, under 10 active. AID 540313;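 also: compounds added after enzyme reaction finished so only phosphate colour detection is probed; plate controls were DMSO wells with completed Scp-1 reaction for no effect and substrate wells lacking enzyme for full effect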
Scp-1 Tm shift: Scp-1 (human) binding by thermal shift; shares compounds with Scp1 inh; Recombinant SCP1, Sypro Orange thermal shift Tm; thermal shift relative to vanadate control, % at 40 µM; 1,500 compounds, 25% hits; AID 540329;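 active = substances whose mean melting-temperature shift, as a percentage of the reference inhibitor's shift, reaches about 5.3%, limit read from the data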;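 also: 0% = Tm of DMSO wells and 100% = Tm with sodium orthovanadate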
Active calls of the source: *.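 The calls were made as follows, unless noted: active = inhibition of at least 30% at 20 µM; inactive = the rest.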

`CN(C)C(=O)COC(=O)c1ccc(S(=O)(=O)NCc2ccco2)cc1` gave Scp1 inh 75.1*, LMPTP inh -1.0, STEP block 5.0, DNMT1 inh 43.8, SUMO1 PPI mod 5.1, Scp-1 conf 54.4*, Scp-1 MG ctr -10.1 and Scp-1 Tm shift -16.1.
Screening COc1ccc(NC(=S)N(CCCN2CCOCC2)C(C)c2cc3ccccc3o2)cc1 (stereo not drawn) returned Scp1 inh 63.9*, LMPTP inh -2.9, STEP block 3.1, DNMT1 inh -1.1, SUMO1 PPI mod -1.2, Scp-1 conf -11.5 and Scp-1 MG ctr -9.0.
`O=C(CSc1nncs1)Nc1ccc(Cl)cc1C(F)(F)F` gave Scp1 inh -4.9, LMPTP inh 0.1, STEP block 0.7, DNMT1 inh -1.6 and SUMO1 PPI mod 0.9.
For O=C(CN1CCN(c2ccc(C(F)(F)F)cn2)CC1)Nc1ccc2c(c1)OCO2 the results were Scp1 inh -7.0, LMPTP inh 1.2, STEP block 0.4, DNMT1 inh 0.2 and SUMO1 PPI mod -0.7.
`O=C(C[C@H]1C[C@H](C(=O)N2CCCCC2)[C@@]2(CCc3ccccc3)c3[nH]c4ccc(Cl)cc4c3CCN2C1=O)NCCc1ccccn1` gave Scp1 inh 6.5, LMPTP inh -0.3, STEP block -0.5, DNMT1 inh -23.8 and SUMO1 PPI mod 1.9.
For Cc1cc(C)c(S(C)(=O)=O)c(N(C)NC(=O)c2c(F)cccc2F)n1 the results were Scp1 inh 68.4*, LMPTP inh -0.7, STEP block 0.3, DNMT1 inh -4.2, SUMO1 PPI mod -0.1, Scp-1 conf -14.7 and Scp-1 MG ctr -11.4.
`O=c1[nH]n2c(=O)c3c([nH]c2c1N=Nc1cccc(Cl)c1)CCCC3` gave Scp1 inh 94.6*, LMPTP inh 5.0, STEP block 4.5, DNMT1 inh 0.2, SUMO1 PPI mod 5.1, Scp-1 conf 46.1*, Scp-1 MG ctr -18.4 and Scp-1 Tm shift 30.0*.
`CC(=O)Nc1ccc(NC(=O)c2cc(=O)c3ccccc3o2)cc1` gave Scp1 inh -3.0, LMPTP inh 0.2, STEP block -2.4, DNMT1 inh -4.5 and SUMO1 PPI mod -17.8.
Cc1cc(C)cc(C(=O)N/N=C/c2ccoc2)c1 was read as Scp1 inh 27.1, LMPTP inh 0.8, STEP block 8.3, DNMT1 inh 13.7 and SUMO1 PPI mod -3.8.
Screening COC(C/C=C\[C@H](O)COCc1ccccc1)OC returned Scp1 inh -5.8, LMPTP inh -0.4, STEP block -1.7, DNMT1 inh 1.6 and SUMO1 PPI mod -2.3.
Cc1ccccc1C(N)c1ccncc1 (stereo not drawn) was read as Scp1 inh 0.8, LMPTP inh -1.3, STEP block -3.4, DNMT1 inh -0.5 and SUMO1 PPI mod -1.9.
Screening O=C(CSc1ccsc1[N+](=O)[O-])NCc1ccco1 returned Scp1 inh 56.7*, LMPTP inh 3.6, STEP block 4.7, DNMT1 inh 29.0, SUMO1 PPI mod -10.2, Scp-1 conf 61.1*, Scp-1 MG ctr -15.6 and Scp-1 Tm shift 4.9.
`O=C(CC1CCCCC1)NCc1nc(-c2ccccc2)no1` gave Scp1 inh -1.7, LMPTP inh -0.2, STEP block 0.3, DNMT1 inh 1.4 and SUMO1 PPI mod -2.8.
CCCC(NC(=O)Cc1c(C)c2cc3c(C)c(C)oc3c(C)c2oc1=O)C(=O)N[C@@H](Cc1ccccc1)C(=O)O (stereo partly drawn) was read as Scp1 inh 98.1*, LMPTP inh 21.4, STEP block 10.5, DNMT1 inh 18.5, SUMO1 PPI mod 19.6, Scp-1 conf 87.7*, Scp-1 MG ctr -7.9 and Scp-1 Tm shift -18.3.
`Cc1ccc(C(=O)NCCN2CCNC2=O)cc1` gave Scp1 inh -18.2, LMPTP inh -0.5, STEP block 4.3, DNMT1 inh 1.4, SUMO1 PPI mod 3.3, Scp-1 conf -10.6 and Scp-1 MG ctr -7.3.
`O=C(CN1C(=O)NC(Cc2c[nH]c3ccccc23)C1=O)Nc1ccc(Br)cc1F` (stereo not drawn) gave Scp1 inh -9.8, LMPTP inh 0.5, STEP block -2.0, DNMT1 inh -0.4 and SUMO1 PPI mod -3.6.
For CN(C)S(=O)(=O)c1cccc(NC(=O)COC(=O)/C=C/c2ccco2)c1 the results were Scp1 inh 68.3*, LMPTP inh 2.2, STEP block 6.9, DNMT1 inh 32.3, SUMO1 PPI mod 0.0, Scp-1 conf 40.6*, Scp-1 MG ctr -12.9 and Scp-1 Tm shift -18.9.
Nc1ccc(-c2ccc(N)c(C(=O)O)c2)cc1C(=O)O was read as Scp1 inh 54.9*, LMPTP inh 0.6, STEP block 1.2, DNMT1 inh 18.9, SUMO1 PPI mod 8.3, Scp-1 conf -5.2 and Scp-1 MG ctr -15.6.
`ON=C1c2ccccc2-c2cc(Br)ccc21` gave Scp1 inh -5.3, LMPTP inh 3.0, STEP block -1.4, DNMT1 inh -21.6 and SUMO1 PPI mod -23.4.
For COc1ccc(NC(=O)c2cc(C)nc3ccccc23)cc1S(=O)(=O)N1CCOCC1 the results were Scp1 inh 10.6, LMPTP inh -0.1, STEP block 1.5, DNMT1 inh 1.2 and SUMO1 PPI mod -1.4.
For O=C(O)/C=C/c1cnc2ccccc2c1 the results were Scp1 inh 55.3*, LMPTP inh -0.3, STEP block 0.1, DNMT1 inh 1.5, SUMO1 PPI mod -3.7, Scp-1 conf 10.3 and Scp-1 MG ctr -13.1.
`Cn1c(=O)[nH]c(=O)c2c1nc(SCCN1CCCCC1)n2Cc1ccccc1` gave Scp1 inh -1.0, LMPTP inh -1.7, STEP block -2.4, DNMT1 inh -0.8 and SUMO1 PPI mod 1.3.
For CC(=O)c1ccc(-c2ccc(/C=C(/Sc3n[nH]c(C)n3)C(=O)O)o2)cc1 the results were Scp1 inh 30.4, LMPTP inh 2.3, STEP block -3.7, DNMT1 inh 1.2 and SUMO1 PPI mod 8.5.
`COc1ccc(S(=O)(=O)N(C)C[C@H]2Oc3ccc(NC(=O)Nc4ccc5c(c4)OCO5)cc3C(=O)N([C@H](C)CO)C[C@@H]2C)cc1` gave Scp1 inh 27.1, LMPTP inh 0.2, STEP block -0.4, DNMT1 inh -14.9 and SUMO1 PPI mod 3.7.
Screening COc1cc2cnc(-c3ccccc3)c(-c3ccc(C#N)cc3)c2cc1OC returned Scp1 inh 24.9, LMPTP inh -0.3, STEP block 1.0, DNMT1 inh 1.6 and SUMO1 PPI mod 0.8.
